Hits are enriched below; roughly 2.5% of the tested compounds scored in any of these assays.
SR-BI uptake up – activators of SR-BI mediated DiI-HDL uptake, primary screen, ldlA[mSR-BI] CHO cells, DiI fluorescence; hit rate 0.096% among 320,000; activation, % at 12.5 µM; 3 h; 100 = double the neutral-control signal; AID 504775, 2011;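 active means mean replicate activation of at least 60% and every replicate at or above 60%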;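 further: 0% = median plate neutral-control signal and 100% = twice that signal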
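material = CHO ldlA[mSR-BI] cells | medium = Ham's F12 with 0.5% BSA, HEPES 25 mM, pH 7.4 | reagent = fluorescent DiI-HDL, 10 µg/mL final | compound dosing = single-point compound dose | incubation = 3 h, 37 °C | measured by = bottom-read fluorescence, 550/595 nm | measure = HDL uptake via cellular fluorescence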
SR-BI DiI inh – inhibitors of SR-BI mediated HDL lipid uptake, primary screen, ldlA[mSR-BI] cells, fluorescence, single point; AID 488896, 2010; Scavenger receptor class B member 1 (Mus musculus), Q61009; hit rate 0.96% among 320,000; ldlA[mSR-BI] CHO cells, DiI-HDL uptake fluorescence, 3 h; inhibition, % at 12.5 µM;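 active means mean replicate inhibition of at least 70% and a set share of replicates each scoring 70 or more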;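 further: 0% = median of neutral control wells and 100% = median of positive control wells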
Target sequence (Q61009 whole entry, looked up): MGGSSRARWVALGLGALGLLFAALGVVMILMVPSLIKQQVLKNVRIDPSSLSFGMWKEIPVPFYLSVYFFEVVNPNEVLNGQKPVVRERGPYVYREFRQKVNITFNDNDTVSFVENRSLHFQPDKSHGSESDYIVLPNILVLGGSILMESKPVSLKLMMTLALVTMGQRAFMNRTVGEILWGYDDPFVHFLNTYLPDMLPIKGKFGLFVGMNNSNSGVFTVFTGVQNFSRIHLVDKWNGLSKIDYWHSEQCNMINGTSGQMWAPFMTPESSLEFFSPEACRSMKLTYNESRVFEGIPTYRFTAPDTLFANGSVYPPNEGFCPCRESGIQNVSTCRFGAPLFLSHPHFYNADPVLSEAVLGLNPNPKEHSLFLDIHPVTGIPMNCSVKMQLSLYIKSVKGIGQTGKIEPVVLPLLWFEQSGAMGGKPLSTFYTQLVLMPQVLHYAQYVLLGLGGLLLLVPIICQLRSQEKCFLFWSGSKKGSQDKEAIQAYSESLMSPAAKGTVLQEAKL
H9c2 TAG inh – inhibitors of triacylglycerol accumulation, primary screen, cell-based, uHTS, fluorescence, H9c2. H9c2 cells, Nile Red lipid (TAG) fluorescence; cells loaded with 200 µM oleic acid. inhibition, % at 12.5 µM. hit rate 0.66% among 230,000. AID 651582, 2012;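 active means pattern-corrected inhibition of lipid staining of at least 50% with the nuclear-stain viability signal not falling by more than 50%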;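 further: 0% = DMSO wells and 100% = triacsin C control wells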
Vif imaging – HIV Vif self-association inhibitors, primary screen, imaging, HEK293T, single point | inhibition, % at 7.49 µM | AID 602346, 2012 | hit rate 0.35% among 340,000 | HEK293T cells, Vif self-association by quenched fluorescence, 24 h; in the data active means inhibition above about 50%, passing the limit was not always enough
SMARCA2 activ – SMARCA2 (BRM) function activators, primary screen, cell-based, luminescence, high throughput. MG213 cells, MMTV-luciferase reporter, dexamethasone, overnight. activation, % at 9.1 µM. hit rate 1% among 370,000; in the data active means activation above about 7.8%;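 further: 0% = vehicle wells and 100% = reference activator wells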
SMARCA2 conf – SMARCA2 (BRM) function activators, confirmation, cell-based, luminescence, triplicate | AID 652260, 2013 | hit rate 30% among 3,500 | MG213 cells, MMTV-luciferase with dexamethasone, overnight; MG213 cells expressing E1A, Rb sequestered; DMSO wells 0%, reference activator 100% | activation, % at 9.1 µM | shares compounds with SMARCA2 activ;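 active means activation above its plate's cutoff, the mean activation of tested wells plus 3 SD, cut at about 7.9% in these data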
GAL4-VP16 Luc – GAL4-VP16 luciferase reporter activation, counter-screen for SMARCA2 (BRM) activator project, cell-based, pG5luc, luminescence, high throughput; shares compounds with SMARCA2 activ; HEK293 GAL4-VP16 pG5luc reporter; scaled: DMSO wells 0%, SAHA wells 100%; activation, % at 9.1 µM; hit rate 41% among 3,500;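 active means activation above the solvent-only control well mean plus 3 SD, averaged across control plates, cut at about 5.2% in these data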
Numbers without * were called inactive.

Screening O=C(/C=C/c1ccco1)NC(=S)Nc1cccc(C(=O)O)c1 returned SR-BI uptake up 0.8, SR-BI DiI inh -0.8, Vif imaging 7.7, SMARCA2 activ 8.4*, SMARCA2 conf 6.3 and GAL4-VP16 Luc 1.2.
Screening N#Cc1ccc(/C=C\c2nccc3c2[nH]c2ccccc23)cc1 returned SR-BI uptake up -59.0, SR-BI DiI inh 59.0, H9c2 TAG inh 34.8, Vif imaging -8.1, SMARCA2 activ 9.9*, SMARCA2 conf 10.2* and GAL4-VP16 Luc -1.5.
`O=C(NN=C1C2CC3CC1CC(Cl)(C3)C2)c1ccccn1` gave SR-BI uptake up 8.8, SR-BI DiI inh -8.8, Vif imaging -12.2, SMARCA2 activ 9.1*, SMARCA2 conf 6.8 and GAL4-VP16 Luc 2.0.
`Nc1cc(OCc2ccccc2)ccc1OCc1ccccc1` gave SR-BI uptake up -18.5, SR-BI DiI inh 18.5, H9c2 TAG inh -9.2, Vif imaging -0.7, SMARCA2 activ 9.4*, SMARCA2 conf 2.7 and GAL4-VP16 Luc 7.8*.
`O=C(Nc1cc(Cl)ccc1F)C1CCCN(c2nnc(-n3cccc3)s2)C1` (stereo not given) gave SMARCA2 activ -1.7.
`O=C(COC(=O)/C=C/c1ccc(F)cc1)Nc1ccc(Cl)cn1` gave SR-BI uptake up 11.7, SR-BI DiI inh -11.7, H9c2 TAG inh -4.8, Vif imaging -4.5 and SMARCA2 activ -5.4.
For COC(=O)[C@]12C[C@H](CC(=O)N3CCOCC3)C(=O)N(CCC3=CCCCC3)C1=C[C@H](COCc1ccccc1)O[C@@H]2C the results were SMARCA2 activ -6.5.
Screening O=C(Nc1cccc(-c2ccc(N3CCOCC3)nn2)c1)c1ccccc1Cl returned SR-BI uptake up -27.8, SR-BI DiI inh 27.8, H9c2 TAG inh 11.4, Vif imaging 10.8, SMARCA2 activ 10.7*, SMARCA2 conf 14.3* and GAL4-VP16 Luc 10.2*.
For COc1ccc(-n2c(=S)[nH]c3cc(C(=O)N4CCN(c5ccccc5)CC4)ccc3c2=O)cc1 the results were Vif imaging 14.8 and SMARCA2 activ -0.3.
Screening COc1ccccc1C(=O)N1CCC2CCNC2C1 (stereo not given) returned SMARCA2 activ -3.8.
`Cc1sc2nc(SCC(=O)Nc3ccc(Cl)c(C(=O)O)c3)[nH]c(=O)c2c1C` gave SR-BI uptake up -8.0, SR-BI DiI inh 8.0, H9c2 TAG inh -7.4, Vif imaging 19.1, SMARCA2 activ 8.8*, SMARCA2 conf 9.2* and GAL4-VP16 Luc 8.9*.
CCOC(=O)c1sc(NC(=O)c2cccs2)cc1C was read as SR-BI uptake up -40.1, SR-BI DiI inh 40.1, Vif imaging 37.2 and SMARCA2 activ -1.9.
Screening COCCN(CC(=O)Nc1cccc(C)c1C)C(=O)c1ccc2ccccc2n1 returned SR-BI uptake up 16.5, SR-BI DiI inh -16.5, H9c2 TAG inh 17.5, Vif imaging -2.8, SMARCA2 activ 9.0*, SMARCA2 conf 6.4 and GAL4-VP16 Luc 2.3.
O=C(CSc1nc2ccccc2s1)N1c2ccccc2Sc2ccc(Cl)cc21 was read as SR-BI uptake up -38.4, SR-BI DiI inh 38.4, Vif imaging -4.6 and SMARCA2 activ -1.8.
Screening O=C1C=CC2(O[C@H](c3ccccc3)[C@@H](c3ccccc3)O2)[C@H](Sc2ccccc2O)C1 returned SR-BI uptake up -11.8, SR-BI DiI inh 11.8, H9c2 TAG inh 86.3, Vif imaging 26.4 and SMARCA2 activ -12.5.
For Cc1cc(N2CCN(CC(C)(C)O)C[C@@H]2C)ccc1N1CCN(CC(C)(C)O)[C@@H](C)C1 the results were SMARCA2 activ 4.8.
`COC(=O)c1cccc(Oc2cccc(C(F)(F)F)c2)n1` gave SR-BI uptake up 9.3, SR-BI DiI inh -9.3, Vif imaging 20.0, SMARCA2 activ 11.0*, SMARCA2 conf 1.7 and GAL4-VP16 Luc 2.2.
Screening Nc1ccc(C(=O)N2CCCC2)cc1 returned SR-BI uptake up -12.7, SR-BI DiI inh 12.7, H9c2 TAG inh 5.7, Vif imaging -4.8 and SMARCA2 activ -1.3.
For O=C1SC(Cc2ccccc2)C(=O)N1c1ccccc1 (stereo not given) the results were H9c2 TAG inh -3.0, Vif imaging 32.5, SMARCA2 activ 8.3*, SMARCA2 conf -4.4 and GAL4-VP16 Luc 0.0.
CC1CC(=O)c2cnc(Nc3ccccc3)nc2C1 (stereo not given) was read as SR-BI uptake up 20.4, SR-BI DiI inh -20.4, Vif imaging 28.9 and SMARCA2 activ 2.5.
Screening Cc1cc(OCC(=O)N(C)C2CCCCC2)ccc1Cl returned SR-BI uptake up 7.2, SR-BI DiI inh -7.2, H9c2 TAG inh -5.3, Vif imaging 7.3, SMARCA2 activ 10.1*, SMARCA2 conf 6.2 and GAL4-VP16 Luc 16.8*.
For O=C(O)c1ccc(N/N=C/c2cc3cc4c(cc3nc2Cl)OCCO4)cc1 the results were H9c2 TAG inh 28.5, Vif imaging -6.3, SMARCA2 activ 8.4*, SMARCA2 conf 7.7 and GAL4-VP16 Luc 11.3*.
Screening C=CCN=C1NC(c2ccc(F)cc2)C(C(=O)OC)=C(C)N1C (stereo not given) returned SMARCA2 activ -4.5.
For CCc1nnc(NC(=O)c2cccc(NC(=O)C(C)C)c2)s1 the results were SR-BI uptake up -8.7, SR-BI DiI inh 8.7, H9c2 TAG inh -3.9, Vif imaging -8.0, SMARCA2 activ 8.8*, SMARCA2 conf 4.2 and GAL4-VP16 Luc 5.9*.
For CSc1nc(Cl)cc(Nc2ccccc2N)n1 the results were SR-BI uptake up 1.3, SR-BI DiI inh -1.3, Vif imaging -3.9 and SMARCA2 activ 0.8.
CCN(CC)CCCNC(=O)c1cc2c(Cl)nc3ccccc3c2s1 was read as SR-BI uptake up -22.0, SR-BI DiI inh 22.0, H9c2 TAG inh 30.6, Vif imaging 26.5, SMARCA2 activ 17.7*, SMARCA2 conf 23.2* and GAL4-VP16 Luc 0.9.
For CC(=O)c1ccc(-c2cc(C(C)=O)c3n(c2=O)CCC3)cc1 the results were SMARCA2 activ -0.6.
Screening Cc1cc(NC(=O)C2CCCCC2)n(-c2nc3ccccc3[nH]2)n1 returned SR-BI uptake up -58.3, SR-BI DiI inh 58.3, H9c2 TAG inh 49.6 and SMARCA2 activ -0.3.
